Measurements published in ChEMBL document CHEMBL1800046, “Design, synthesis, and X-ray crystallographic studies of α-aryl substituted fosmidomycin analogues as inhibitors of Mycobacterium tuberculosis 1-deoxy-D-xylulose 5-phosphate reductoisomerase” (J Med Chem, 2011).

Assays:
[1] = Inhibition of Mycobacterium tuberculosis DXR-catalyzed NADPH-dependent rearrangement and reduction of DXP to form MEP measured every 5 secs for 500 secs by spectrophotometric analysis
[2] = system: Mycobacterium tuberculosis; test: Antibacterial activity against Mycobacterium tuberculosis H37Rv ATCC 27294 after 14 days by microplate alamar blue assay; assay type: functional; details: H37Rv ATCC 27294, 336 h
Summary of the method: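 Resazurin (Alamar blue) dye readout in 96-well format. Serially diluted compound added to a log-phase culture of M. tuberculosis H37Rv (ATCC 27294). MIC recorded in µg/ml.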

[3] = system: Mycobacterium tuberculosis; test: Inhibition of Mycobacterium tuberculosis DXR-catalyzed NADPH-dependent rearrangement and reduction of DXP to form MEP at 100 uM measured every 5 secs for 500 secs by spectrophotometric analysis
Summary of the method: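 Screened with inhibitor at 100 µM. Started by adding DXP, at 22 °C. A340 for NADPH read every 5 s over 500 s. Initial velocity from the linear slope, compared with the uninhibited reaction.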

CCOP(=O)(OCC)C(CCN(O)C=O)c1ccc(Cl)c(Cl)c1 (racemic)
IC50 [1]: > 100 µM

CCOP(=O)(OCC)C(CCN(O)C(C)=O)c1ccc(Cl)c(Cl)c1 (racemic)
IC50 [1]: > 100 µM

CCOP(=O)(O)C(CCN(O)C=O)c1ccc(Cl)c(Cl)c1 (racemic)
IC50 [1]: 38 µM

CCOP(=O)(O)C(CCN(O)C(C)=O)c1ccc(Cl)c(Cl)c1 (racemic)
IC50 [1]: 22 µM

O=CN(O)CCC(c1ccccc1Br)P(=O)(O)O (racemic)
IC50 [1]: 5.6 µM
MIC [2]: > 32 µg/mL
inhibition [3]: 93%

CC(=O)N(O)CCC(c1ccccc1Br)P(=O)(O)O (racemic)
IC50 [1]: 210 µM
MIC [2]: > 32 µg/mL
inhibition [3]: 38%

CC(=O)N(O)CCC(c1ccccc1C#N)P(=O)(O)O (racemic)
MIC [2]: > 32 µg/mL
inhibition [3]: 30%

CC(=O)N(O)CCC(c1ccccc1-c1cccnc1)P(=O)(O)O (racemic)
MIC [2]: > 32 µg/mL
inhibition [3]: 20%

CCOP(=O)(O)C(CCNC(C)=O)c1ccccc1-c1cccnc1 (racemic)
MIC [2]: > 32 µg/mL
inhibition [3]: 20%

CC(=O)N(O)CCC(c1ccccc1-c1cccs1)P(=O)(O)O (racemic)
MIC [2]: > 32 µg/mL
inhibition [3]: 30%

CC(=O)N(O)CCC(c1ccccc1CO)P(=O)(O)O (racemic)
IC50 [1]: 465 µM
MIC [2]: > 32 µg/mL
inhibition [3]: 36%

CC(=O)N(O)CCC(c1ccccc1C)P(=O)(O)O (racemic)
IC50 [1]: 205 µM
MIC [2]: > 32 µg/mL
inhibition [3]: 55%

COCc1ccccc1C(CCN(O)C(C)=O)P(=O)(O)O (racemic)
MIC [2]: > 32 µg/mL
inhibition [3]: 30%

CC(=O)N(O)CCC(c1ccccc1CCO)P(=O)(O)O (racemic)
IC50 [1]: 150 µM
MIC [2]: > 32 µg/mL
inhibition [3]: 35%

CC(=O)N(O)CCC1c2ccccc2COP1(=O)O (racemic)
MIC [2]: > 32 µg/mL
inhibition [3]: 12%

CC(=O)N(O)CCC(c1ccccc1)P(=O)(O)O (racemic)
IC50 [1]: 7.4 µM
MIC [2]: > 32 µg/mL
inhibition [3]: 92%

O=CN(O)CCCP(=O)(O)O [FOSMIDOMYCIN]
IC50 [1]: 0.08 µM

CC(=O)N(O)CCCP(=O)(O)O [FR-900098]
IC50 [1]: 0.16 µM
